ChEMBL document CHEMBL4390651, “Indole based antimalarial compounds targeting the melatonin pathway: Their design, synthesis and biological evaluation” (Eur J Med Chem, 2019)
Calls of active or inactive are those of the source. No cut-off for these calls is given here.

Experiments:
[1] = tested on: Plasmodium falciparum; experiment: Antimalarial activity against Plasmodium falciparum 3D7 infected in human erythrocytes assessed as reduction in [3H]hypoxanthine incorporation pretreated for 24 hrs followed by [3H]hypoxanthine addition and measured after 48 hrs by scintillation counting method
[2] = tested on: Plasmodium falciparum; experiment: Antimalarial activity against synchronized ring stage of Plasmodium falciparum 3D7 infected in human erythrocytes assessed as inhibition of parasite growth at 10 uM incubated for 0 to 48 hrs by Giemsa staining-based microscopic analysis; type: functional
Summary of the method: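 3D7 was sorbitol-synchronized to ring stage at 1% parasitemia, cultured in human O+ erythrocytes (5% hematocrit, RPMI 1640/albumax, 37 °C, low-O2 gas), and exposed for 48 h, with DMSO as control. Giemsa smears at 0, 12, 24, 36 and 48 h gave parasitemia and stage morphology. Mean ± SD of three independent experiments.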

[3] = tested on: Plasmodium falciparum; experiment: Antimalarial activity against ring stage of Plasmodium falciparum 3D7 infected in human erythrocytes assessed as parasite survival level at 10 uM measured immediately at 0 hrs by Giemsa staining-based microscopic analysis (reference value: 96.4 +/- 5.09%); type: functional; conditions: 3D7, 0 h
[4] = tested on: Plasmodium falciparum; experiment: Antimalarial activity against trophozoite stage of Plasmodium falciparum 3D7 infected in human erythrocytes assessed as parasite survival level at 10 uM measured immediately at 0 hrs by Giemsa staining-based microscopic analysis (reference value: 3.55 +/- 5.02%); type: functional; conditions: 3D7, 0 h
[5] = tested on: Plasmodium falciparum; experiment: Antimalarial activity against schizont stage of Plasmodium falciparum 3D7 infected in human erythrocytes assessed as parasite survival level at 10 uM measured immediately at 0 hrs by Giemsa staining-based microscopic analysis (reference value: 0%); type: functional; conditions: 3D7, 0 h
[6] = tested on: Plasmodium falciparum; experiment: Antimalarial activity against ring stage of Plasmodium falciparum 3D7 infected in human erythrocytes assessed as parasite survival level at 10 uM incubated for 48 hrs by Giemsa staining-based microscopic analysis (reference value: 51.3 +/- 1.83%); type: functional; conditions: 3D7, 48 h
[7] = tested on: Plasmodium falciparum; experiment: Antimalarial activity against trophozoite stage of Plasmodium falciparum 3D7 infected in human erythrocytes assessed as parasite survival level at 10 uM incubated for 48 hrs by Giemsa staining-based microscopic analysis (reference value: 43.65 +/- 5.16%); type: functional; conditions: 3D7, 48 h
[8] = tested on: Plasmodium falciparum; experiment: Antimalarial activity against schizont stage of Plasmodium falciparum 3D7 infected in human erythrocytes assessed as parasite survival level at 10 uM incubated for 48 hrs by Giemsa staining-based microscopic analysis (reference value: 5 +/- 7.07%); type: functional; conditions: 3D7, 48 h
[9] = tested on: Plasmodium falciparum; experiment: Antimalarial activity against synchronized ring stage of Plasmodium falciparum 3D7 infected in human erythrocytes assessed as inhibition of parasite growth incubated for 48 hrs by Giemsa staining-based microscopic analysis; type: functional, organism-based; conditions: 3D7, 48 h
Summary of the method: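 Sorbitol-synchronized ring-stage 3D7 in human O+ erythrocytes was exposed to four concentrations (1, 5, 10 and 20) for 48 h. Parasitemia was counted on Giemsa smears and IC50 taken from the dose-response curve. Mean ± SD of three independent experiments.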

[10] = tested on: Plasmodium falciparum; experiment: Antimalarial activity against chloroquine resistant Plasmodium falciparum RKL9 infected in human erythrocytes assessed as reduction in parasitemia incubated for 0 to 48 hrs by Giemsa staining-based microscopic analysis; type: functional, organism-based
Summary of the method: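 Sorbitol-synchronized ring-stage culture at 1% parasitemia, 5% hematocrit in human O+ erythrocytes (RPMI 1640, 0.5% albumax, hypoxanthine, gentamicin; 37 °C, 5% CO2/5% O2/90% N2). Compounds at […] for 48 h. Parasitemia counted on Giemsa-stained smears at 0 and 48 h. DMSO control. Mean of three independent experiments ±SD.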

[11] = Stability of the compound in 0.01 N HCL at pH 2.0 assessed as compound remaining at 1 mg/ml incubated for 0 to 24 hrs by HPLC analysis relative to control; type: physicochemical; conditions: for remaining at 1 mg/ml: 0.01 N HCl, read-out: Stability; for Stability: buffer
Summary of the method: (§1)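 Compound stock in acetonitrile was added to 1.0 mL of fresh 0.01 N HCl (pH 2.0) or phosphate buffer (pH 7.4), held at 37 °C, and the amount remaining was measured by HPLC at intervals from 0 to 24 h.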

[12] = Stability of the compound in phosphate buffer at pH 7.4 assessed as compound remaining at 1 mg/ml incubated for 0 to 24 hrs by HPLC analysis relative to control; type: physicochemical; conditions: for Stability: buffer; for remaining at 1 mg/ml: phosphate buffer, read-out: Stability
Summary of the method: as §1

[13] = biological target: Melatonin receptor type 1A (Homo sapiens) (UniProt P48039); experiment: Inhibition of human MTNR1 receptor at 500 nM to 5 uM using TMB as substrate preincubated for 1 hr followed by substrate addition by ELISA relative to control
Summary of the method: (§2)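 ELISA kit format: compounds incubated 1 h with MTNR1 receptor (5 ng/mL), melatonin as control. TMB substrate, stop solution, OD read at 450 nm; expressed as % inhibition.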

[14] = tested on: Plasmodium falciparum; experiment: Antimalarial activity against Plasmodium falciparum 3D7 ring stage synchronized forms infected in human erythrocytes assessed as inhibition of parasite proliferation at 5 uM incubated for 48 hrs by Giemsa-staining method; type: functional; conditions: 3D7, 48 h
Summary of the method: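 P. falciparum 3D7 grown in human O+ erythrocytes at 5% hematocrit in RPMI 1640 with NaHCO3, albumax, gentamicin and hypoxanthine, at 37 °C under 90% N2/5% CO2/5% O2. Single-concentration screen read as % inhibition of parasite proliferation. Mean of three experiments, each in triplicate.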

[15] = tested on: Plasmodium falciparum; experiment: (§3) Antimalarial activity against mixed stage of Plasmodium falciparum infected in human erythrocytes assessed as protection against melatonin-induced parasite synchronization by measuring parasitemia at 1 uM measured immediately at 0 hrs by Giemsa staining-based microscopic analysis (reference value: 1.05 +/- 0.07%); type: functional
[16] = tested on: Plasmodium falciparum; experiment: as §3, with “at 5” for “at 1”; type: functional
[17] = tested on: Plasmodium falciparum; experiment: as §3, with “incubated for 48” for “measured immediately at 0”, “4.76” for “1.05”, “0.61%)” for “0.07%)”; type: functional
[18] = tested on: Plasmodium falciparum; experiment: as §3, with “5” for “1”, “incubated for 48” for “measured immediately at 0”, “4.76” for “1.05”, “0.61%)” for “0.07%)”; type: functional
[19] = tested on: Plasmodium falciparum; experiment: as §3, with “ring” for “mixed”, “parasitemia” for “parasitemia at”, “immediately” for “immediately at 0 hrs”, “23.90” for “1.05”, “0.84%)” for “0.07%)”; type: functional
[20] = tested on: Plasmodium falciparum; experiment: as §3, with “troph” for “mixed”, “parasitemia” for “parasitemia at”, “immediately” for “immediately at 0 hrs”, “52.50” for “1.05”, “0.70%)” for “0.07%)”; type: functional
[21] = tested on: Plasmodium falciparum; experiment: as §3, with “schizont” for “mixed”, “parasitemia” for “parasitemia at”, “immediately” for “immediately at 0 hrs”, “23.25” for “1.05”, “0.35%)” for “0.07%)”; type: functional
[22] = tested on: Plasmodium falciparum; experiment: as §3, with “ring” for “mixed”, “5” for “at 1”, “immediately” for “immediately at 0 hrs”, “23.90” for “1.05”, “0.84%)” for “0.07%)”; type: functional
[23] = tested on: Plasmodium falciparum; experiment: as §3, with “troph” for “mixed”, “5” for “at 1”, “immediately” for “immediately at 0 hrs”, “52.50” for “1.05”, “0.70%)” for “0.07%)”; type: functional
[24] = tested on: Plasmodium falciparum; experiment: as §3, with “schizont” for “mixed”, “5” for “at 1”, “immediately” for “immediately at 0 hrs”, “23.25” for “1.05”, “0.35%)” for “0.07%)”; type: functional
[25] = tested on: Plasmodium falciparum; experiment: as §3, with “ring” for “mixed”, “parasitemia” for “parasitemia at”, “incubated for 48” for “measured immediately at 0”, “11.80” for “1.05”, “9.19%)” for “0.07%)”; type: functional
[26] = tested on: Plasmodium falciparum; experiment: as §3, with “troph” for “mixed”, “parasitemia” for “parasitemia at”, “incubated for 48” for “measured immediately at 0”, “88.20” for “1.05”, “9.19%)” for “0.07%)”; type: functional
[27] = tested on: Plasmodium falciparum; experiment: (§4) Antimalarial activity against schizont stage of Plasmodium falciparum infected in human erythrocytes assessed as protection against melatonin-induced parasite synchronization by measuring parasitemia 1 uM incubated for 48 hrs by Giemsa staining-based microscopic analysis (reference value: 0%); type: functional
[28] = tested on: Plasmodium falciparum; experiment: as §4, with “ring” for “schizont”, “5” for “1”, “11.80 +/- 9.19%)” for “0%)”; type: functional
[29] = tested on: Plasmodium falciparum; experiment: as §4, with “troph” for “schizont”, “5” for “1”, “88.20 +/- 9.19%)” for “0%)”; type: functional
[30] = tested on: Plasmodium falciparum; experiment: Antimalarial activity against schizont stage of Plasmodium falciparum infected in human erythrocytes assessed as protection against melatonin-induced parasite synchronization by measuring parasitemia 5 uM incubated for 48 hrs by Giemsa staining-based microscopic analysis (reference value: 0%); type: functional
[31] = biological target: Melatonin receptor type 1A (Homo sapiens) (UniProt P48039); experiment: Inhibition of human MTNR1 receptor at 500 nM using TMB as substrate preincubated for 1 hr followed by substrate addition by ELISA relative to control
Summary of the method: as §2

[32] = biological target: Melatonin receptor type 1A (Homo sapiens) (UniProt P48039); experiment: Inhibition of human MTNR1 receptor at 1 uM using TMB as substrate preincubated for 1 hr followed by substrate addition by ELISA relative to control
Summary of the method: as §2

[33] = biological target: Melatonin receptor type 1A (Homo sapiens) (UniProt P48039); experiment: Inhibition of human MTNR1 receptor at 5 uM using TMB as substrate preincubated for 1 hr followed by substrate addition by ELISA relative to control
Summary of the method: as §2

Sequence of Melatonin receptor type 1A (Homo sapiens) (P48039 whole entry): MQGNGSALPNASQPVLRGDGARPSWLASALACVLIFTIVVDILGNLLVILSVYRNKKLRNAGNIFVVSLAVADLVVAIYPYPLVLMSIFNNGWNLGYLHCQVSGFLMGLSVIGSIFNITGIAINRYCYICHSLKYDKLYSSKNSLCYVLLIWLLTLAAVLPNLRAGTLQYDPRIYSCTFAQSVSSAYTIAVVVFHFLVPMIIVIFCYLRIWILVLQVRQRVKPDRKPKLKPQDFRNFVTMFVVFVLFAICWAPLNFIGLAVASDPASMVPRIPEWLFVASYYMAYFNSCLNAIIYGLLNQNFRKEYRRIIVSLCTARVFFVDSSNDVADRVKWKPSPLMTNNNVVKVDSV

Structure (SMILES)	growth inhibition (GI) [2]	survival at 10 µM [3] [%]	survival at 10 µM [4] [%]	survival at 10 µM [5] [%]	survival at 10 µM [6] [%]	survival at 10 µM [7] [%]	survival at 10 µM [8] [%]	IC50 [9] [µM]	inhibition [10]	inhibition at 5 µM [14] [%]	also measured
CNCCc1c(/C=C/[C@@]2(C)C[C@H](C=C(C)C)c3c(CCNC)c4ccccc4n32)[nH]c2ccccc12											IC50 [1]: 0.15 to 1.42 µM
CC/N=C(/c1ccc(C)cc1)c1[nH]c2ccccc2c1CCNC(=O)OC	Active	93	7	0	0	97.5	2.5	4.28	Dose dependent effect		remaining at 1 mg/ml [11]: 20%; Stability [12]: Unstable; inhibition [13]: inactive
C/N=C(/c1ccccc1)c1[nH]c2ccccc2c1CCNC(=O)OC	Active	95.8	4.15	0	17.5	77.5	5	0.89	Dose dependent effect		Stability [11]: Unstable; Stability [12]: Unstable
CC(C)=C[C@H]1C[C@@](C)(/C=C/c2[nH]c3ccccc3c2CCN(C)C)n2c1c(CCN(C)C)c1ccccc12											IC50 [1]: 0.15 to 1.42 µM
C/N=C(/c1ccc(OC)cc1F)c1[nH]c2ccccc2c1CCNC(=O)OC										47	
CC(C)=C[C@H]1C[C@](C)(/C=C/c2[nH]c3ccccc3c2CCN(C)C)n2c1c(CCN(C)C)c1ccccc12											IC50 [1]: 0.15 to 1.42 µM
CC(=O)NCCc1c(Cc2ccccc2)[nH]c2ccccc12 [LUZINDOLE]	Active	91.5	8	0.5	61.6	38.4	0			48	Activity [15]: 1.1%; Activity [16]: 1.03%; Activity [17]: 2.88%; Activity [18]: 2.56%; Activity [19]: 23%; Activity [20]: 50.5%; Activity [21]: 25.8%; Activity [22]: 23.75%; Activity [23]: 51.9%; Activity [24]: 24%; Activity [25]: 19.1%; Activity [26]: 80.9%; Activity [27]: 0%; Activity [28]: 21.97%; Activity [29]: 77.15%; Activity [30]: 0.88%
CC/N=C(/c1cc(C(F)(F)F)cc(C(F)(F)F)c1)c1[nH]c2ccc(OC)cc2c1CCNC(=O)OC	Active	92.5	7	0.5	68.5	17.5	14	2.73	Dose dependent effect		inhibition [31]: 60%; inhibition [32]: 80%; inhibition [33]: 70%; Stability [11]: Unstable; remaining at 1 mg/ml [12]: 60%
C/N=C(\c1[nH]c2ccccc2c1CCNC(=O)OC)c1c(F)cccc1F	Active	93	3	2.82	61.2	27.5	11.2	0.73	Dose dependent effect		remaining at 1 mg/ml [11]: 90%; remaining at 1 mg/ml [12]: 95%
C/N=C(\c1cc(Br)cs1)c1[nH]c2ccccc2c1CCNC(=O)OC											inhibition at 10 µM [2]: 15%
C/N=C(/c1cc(C(F)(F)F)cc(C(F)(F)F)c1)c1[nH]c2ccc(OC)cc2c1CCNC(=O)OC	Active	95	5	0	4.95	95	0	0.74	Dose dependent effect		Activity [15]: 1.15%; Activity [16]: 1.1%; Activity [17]: 2.8%; Activity [18]: 1.65%; Activity [19]: 24.2%; Activity [20]: 53.8%; Activity [21]: 22.95%; Activity [22]: 24.1%; Activity [23]: 53.25%; Activity [24]: 21.85%; Activity [25]: 18%; Activity [26]: 79.1%; Activity [27]: 2.9%; Activity [28]: 27.25%; Activity [29]: 70.9%; Activity [30]: 1.85%; inhibition [31]: 75%; inhibition [33]: 85%; Stability [11]: Unstable; remaining at 1 mg/ml [12]: 60%
COC(=O)NCCc1c(C(=O)c2ccc(Cl)cc2)[nH]c2ccccc12										9	
C/N=C(/c1ccc(Cl)cc1)c1[nH]c2ccccc2c1CCNC(=O)OC										32	
